CHOP inhibitor: CHOP inhibition in unfolded protein response; CHO-K1 CHOP-promoter luciferase, tunicamycin-induced, 15-18 h; inhibition, % at 10 µM; actives 3.8% (n = 220,000);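 active means compounds that reduced the stress-induced luciferase reporter signal by more than about 70% of percent inhibition, limit read from the data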;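 further: 0% = tunicamycin plus vehicle and 100% = wells without tunicamycin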
S1P3 antag: S1P3 (human) receptor antagonism | actives 0.27% (n = 170,000) | AID 485 | Q99500 | inhibition, % at 4.98 µM | CHO S1P3 NFAT-BLA reporter, FRET fluorescence, antagonist mode;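 active means inhibition above the plate cutoff, the mean inhibition of test wells on that plate plus 3 SD, cut at about 28% in these data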;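 further: cells challenged with S1P at its EC80 of 0.8 µM; blue over green emission ratio from cleaved BLA substrate after 4 h stimulation; 0% = S1P-stimulated wells and 100% = unstimulated DMSO-only wells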
Hsp70 activator: transcriptional activators of Hsp70. HeLa Hsp70 promoter luciferase reporter, luminescence; scaled: vehicle 0, proteasome-inhibitor control 100%. activation, % at 10 µM. actives 0.04% (n = 200,000);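 active means activation above the mean across all tested compounds plus 3 SD, cutoff set per campaign, cut at about 5.5% in these data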;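 further: 100% = MG132 at 30 µM as the positive control and 0% = DMSO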
MDM2 E3 inh: inhibitors of human Mdm2 E3 ubiquitin ligase. signal enhancement, % at 5 µM. Q00987. AID 1230. actives 0.11% (n = 210,000). cell-based MDM2 ubiquitination luciferase reporter, 2 h; 0 = plate control, 100 = twice control, blank-subtracted;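 active means signal enhancement of 30% or more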;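 further: luminescence tracks abundance of the self-degrading MDM2-luciferase fusion protein; higher signal means inhibition of MDM2 E3 ligase activity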
Target sequence (Q00987 whole entry, looked up, the tested form may be a part): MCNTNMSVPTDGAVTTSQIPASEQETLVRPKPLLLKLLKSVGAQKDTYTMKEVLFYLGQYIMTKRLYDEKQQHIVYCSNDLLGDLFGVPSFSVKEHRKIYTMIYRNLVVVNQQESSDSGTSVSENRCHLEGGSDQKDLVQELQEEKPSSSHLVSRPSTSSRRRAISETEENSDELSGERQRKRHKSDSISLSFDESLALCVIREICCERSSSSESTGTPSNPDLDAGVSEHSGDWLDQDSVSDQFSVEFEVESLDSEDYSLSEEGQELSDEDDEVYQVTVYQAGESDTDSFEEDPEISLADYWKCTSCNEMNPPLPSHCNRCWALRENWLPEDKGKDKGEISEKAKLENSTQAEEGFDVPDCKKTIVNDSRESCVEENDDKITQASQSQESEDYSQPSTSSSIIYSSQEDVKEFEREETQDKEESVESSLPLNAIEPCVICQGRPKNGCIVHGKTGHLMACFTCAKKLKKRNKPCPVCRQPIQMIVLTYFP
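Test system: mammalian cells stably expressing self-ubiquitinating, self-degrading MDM2 E3–luciferase fusion; Amount: 2000 cells in each well; Medium: DMEM; Schedule: 4 h settle plus 2 h compound, 37 °C; Technique: SteadyLite luciferase luminescence after 15 min room-temperature reagent incubation; Benchmarks: plate control and blank wells.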
Active calls of the source: *; · = not tested or not shown. Only some compounds are listed: those with a hit (about 4% of all), similar ones and a draw of the others.

SMILES	CHOP inhibitor	S1P3 antag	Hsp70 activator	MDM2 E3 inh
COc1ccccc1NS(=O)(=O)c1cc(NC(=O)c2cccs2)ccc1N1CCCC1	1.7	9.4	-0.2	-0.7
Clc1ccc(Sc2oc(/C=N/n3cnnc3)cc2Br)cc1	69.3	-15.6	-0.2	-4.4
Cc1cc(C)c(S(=O)(=O)c2ccccc2C)c(OCC(C)(C)C)n1	75.1*	·	0.4	-11.1
O=C(CSc1nnc(SCc2ccc(Cl)cc2)s1)N/N=C/c1c[nH]c2ccccc12	91.6*	0.8	0.3	4.2
CCOC(=O)c1ccc(NC(=O)CCc2nc(-c3ccccc3)no2)cc1	78.6*	-6.7	-0.1	-12.3
Cc1cc(N2CC(C(=O)NCc3cccnc3)CC2=O)ccc1C(C)C (configuration not stated)	7.9	-4.5	·	·
Cc1cc(S(=O)(=O)N2CCCCCC2)c(Cl)cc1Cl	79.8*	·	0.4	-22.9
Cc1cc(Cl)c2c(c1)[C@]1(C(=O)N2)[C@@H]2C(=O)N(Cc3ccccc3)C(=O)[C@@H]2[C@@H]2CCCN21	70.9*	5.3	-0.1	-1.7
O=C(Nc1cccc(Cl)c1Cl)C1CC(=O)N(c2ccc(Br)cc2)C1 (configuration not stated)	77.7*	·	-0.6	4.8
COC(=O)c1c(C)[nH]c(C(=O)/C=C/c2ccccc2)c1C	75.8*	-10.2	0.0	-17.1
O=c1oc2ccccc2cc1-c1ccc(O)cc1	-4.8	18.7	0.0	-1.9
CCCSc1nc(C)c(-c2csc(C(C#N)=C3CCCC3)n2)cc1C#N	-18.8	-7.1	-0.4	-4.9
c1csc(CSc2nc3ccccc3s2)c1	86.0*	-25.4	0.3	-11.9
CS(=O)(=O)N(Cc1ccco1)CC(O)Cn1c2ccccc2c2ccccc21 (configuration not stated)	-5.2	0.8	-0.6	-14.3
O=C(CCN1CCN(Cc2ccccc2)CC1)Nc1ccc(OCc2ccccc2)cc1	70.3*	·	-0.3	-16.5
COC(=O)c1ccc(/C=C2/SC(=S)N(CCCC(=O)Nc3ccccn3)C2=O)cc1	76.9*	-0.4	0.0	4.1
CCOC(=O)c1sc(/N=C/c2ccc(O)cc2O)cc1C	94.4*	-2.5	-0.3	-21.7
Fc1cccc(Cc2noc(CN3CCCCC3c3ccccn3)n2)c1 (configuration not stated)	11.4	-4.6	-0.3	27.2
O=C(CCCc1nc2ccccc2s1)NNC(=O)CCN1CCN(Cc2ccccc2)CC1	24.1	-11.8	0.1	-10.8
Cc1ccc(Cn2c(=N)n(CC(=O)c3ccccc3)c3ccccc32)cc1	59.4	-7.0	-0.2	1.9
NC(=O)c1sc2nccc(Nc3ccccc3)c2c1N	·	71.7*	-0.3	-10.5
CC(C)(C)n1nc(-c2ccc(Cl)cc2)c2c(N)ncnc21	84.3*	·	-0.3	-10.5
CCCOc1ccc(C(=O)CCN2CCN(C(=O)OCC)CC2)cc1	-10.6	0.7	-0.5	-0.7
O=C(O)c1ccc2c(c1)N(Cc1ccccc1F)C(=O)c1ccccc1S2=O (configuration not stated)	1.2	-19.2	-0.3	71.0*
COC(=O)c1cc(NC(=O)Nc2cc(OC)ccc2OC)cc(C(=O)OC)c1	77.7*	·	-0.2	-8.7
SMILES	CHOP inhibitor	S1P3 antag	Hsp70 activator	MDM2 E3 inh
Clc1ccc(-c2nnc(-c3ccccc3)nc2-c2c[nH]c3ccccc23)cc1	84.7*	0.2	-0.4	-6.8
CC(C)Cc1cc(C(=O)Nc2sc3c(c2C#N)CCCC3)no1	77.4*	29.1	-0.2	-18.3
CCc1c(C(=O)N/N=C/c2ccc(C)o2)csc1C	-15.6	·	-0.5	·
N#C/C(=C(/O)CN1CCN(c2ccccc2F)CC1)c1nc(-c2ccc(Cl)cc2)cs1	82.5*	·	0.0	3.2
O=C(c1ccccc1F)N1CCN(c2cccc(C(F)(F)F)c2)CC1	73.7*	-0.1	0.2	-5.0
CCOC(=O)C(C)On1c(-c2ccc(Cl)cc2)nc2ccc([N+](=O)[O-])cc21 (configuration not stated)	71.8*	·	0.1	-11.8
CCOc1cc2[nH]c(=S)n(CCC(=O)NCc3ccco3)c(=O)c2cc1OCC	3.7	-15.9	0.0	-10.8
CCOC(=O)CSc1nc2cc(OCC)ccc2cc1C#N	92.5*	-2.7	0.2	-7.5
c1ccc(CCNc2ncnc3c2nnn3Cc2ccccc2)cc1	88.9*	·	-0.5	-8.6
CCOC(=O)c1ccc(NC(=O)CCc2nc(-c3ccccc3Cl)no2)cc1	81.2*	-6.2	-0.1	-6.5
Cc1[nH]n(-c2ccc(Cl)cc2)c(=O)c1N=Nc1cccnc1	89.6*	3.0	·	·
O=C(/C(C=Nc1ccc(Br)cc1)=C(/O)c1ccco1)C(F)(F)F	0.6	0.2	0.0	-40.3
O=C(NNC(=O)c1cccnc1SCc1cccc([N+](=O)[O-])c1)c1ccccn1	51.6	-9.6	-0.3	·
COC(=O)c1ccc(N=NNc2cccc(Br)c2)cc1	90.9*	-11.2	-0.6	4.0
COc1cccc(NC(=O)Nc2cccc(C(=O)O)c2)c1	75.7*	2.5	-0.5	-80.3
Cc1ccc(-c2[nH]nc(N)c2N=Nc2cccc(Cl)c2C)cc1	92.2*	·	0.0	-3.4
O=C(NCc1ccco1)c1nc(-c2ccc(F)cc2)no1	-10.3	12.7	-0.5	-5.0
O=c1c(-c2n[nH]c(=S)n2-c2ccccc2)cccn1Cc1cccc(Cl)c1	-3.1	-0.1	-0.3	-6.5
CCc1ccc(/C=C2\SC(=S)N(CCC(=O)NC3=NCCS3)C2=O)cc1	88.0*	-9.7	-0.3	-9.0
O=C(NC1CCCCC1)C(c1ccccc1F)N(Cc1ccco1)C(=O)Cn1nnc2ccccc21 (configuration not stated)	28.5	-26.6	-0.5	-4.5
O=C1N(Cc2ccccc2F)c2ccccc2C12OCCCO2	-5.5	·	0.1	4.5
COCc1c(C(=O)OC/C(O)=C(\C#N)c2nc3ccccc3[nH]2)oc2ccccc12	-7.6	-14.4	-0.1	-1.0
O=C(COC(=O)c1c(Cl)ccc(Cl)c1Cl)NC(=O)NCc1ccccc1	83.9*	-5.7	-0.3	-2.9
COc1ccc(N2C(=O)c3ccc(C(=O)OC(C)C)cc3C2=O)cc1	2.8	·	-0.1	·
O=C(/C(N=Nc1cccc([N+](=O)[O-])c1)=C(/O)c1ccc(Br)cc1)C(F)(F)F	70.1*	9.4	·	-91.8
SMILES	CHOP inhibitor	S1P3 antag	Hsp70 activator	MDM2 E3 inh
O=C(NC1=C(NC2CCS(=O)(=O)C2)C(=O)c2ccccc2C1=O)c1ccccc1 (configuration not stated)	102.3*	14.2	-0.1	·
Cc1cc(C(=O)c2cnc(/N=C/N(C)C)s2)c(F)cc1Cl	17.6	-13.7	-0.2	-9.4
Cc1ccc(C(=O)Nc2nc3n(n2)C(c2ccccc2)CC(=O)N3)cc1 (configuration not stated)	7.3	-16.3	·	-0.3
COc1ccc(NC(=O)C2CCCNC2)cc1OCC(C)C (configuration not stated)	76.7*	19.7	0.4	-21.1
COc1ccccc1N1CCN(CCCCOc2cccc3ccccc23)CC1	83.7*	4.5	-0.2	-8.2
OCCN1CCN(c2ncnc3ccc(Br)cc23)CC1	35.2	101.6*	-0.1	-15.9
CC(C)Nc1nc(Oc2cccc(Cl)c2Cl)cc(C(F)(F)F)n1	74.9*	·	-0.2	-10.0
CCOc1ccc(Br)cc1C(=O)N/N=C/c1ccc([N+](=O)[O-])cc1	27.1	5.1	-0.3	-3.2
Cc1ccc(-c2cc(-c3ccccc3Cl)[nH]n2)c(O)c1	-23.1	-14.8	0.0	-4.2

Screening data deposited in PubChem by several laboratories.
